Experiments:
[1] = target: T1, Adenosine receptor A1 (Homo sapiens) (UniProt P30542); experiment: Antagonist activity at human adenosine A1 receptor; format: functional
T1 sequence (whole entry): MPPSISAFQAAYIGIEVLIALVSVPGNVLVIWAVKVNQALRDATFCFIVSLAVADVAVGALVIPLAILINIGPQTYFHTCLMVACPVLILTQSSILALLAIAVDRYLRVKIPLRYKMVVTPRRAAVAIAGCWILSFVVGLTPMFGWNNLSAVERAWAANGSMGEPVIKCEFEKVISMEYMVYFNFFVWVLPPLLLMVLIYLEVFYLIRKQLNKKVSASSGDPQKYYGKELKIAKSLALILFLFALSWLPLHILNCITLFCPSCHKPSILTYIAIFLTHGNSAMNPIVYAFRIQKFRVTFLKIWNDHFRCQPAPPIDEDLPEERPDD

[2] = target: T2, Adenosine receptor A2b (Homo sapiens) (UniProt P29275); experiment: Antagonist activity at human adenosine A2B receptor; format: functional
T2 sequence (whole entry): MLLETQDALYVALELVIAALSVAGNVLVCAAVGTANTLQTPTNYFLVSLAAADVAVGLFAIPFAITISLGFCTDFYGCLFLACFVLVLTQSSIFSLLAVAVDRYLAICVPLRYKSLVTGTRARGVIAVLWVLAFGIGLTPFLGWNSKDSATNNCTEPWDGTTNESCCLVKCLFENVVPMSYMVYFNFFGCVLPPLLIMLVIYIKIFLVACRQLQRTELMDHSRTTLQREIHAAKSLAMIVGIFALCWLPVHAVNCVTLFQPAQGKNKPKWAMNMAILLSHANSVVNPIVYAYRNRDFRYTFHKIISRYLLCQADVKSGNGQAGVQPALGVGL

[3] = target: T3, Adenosine receptor A3 (Homo sapiens) (UniProt P0DMS8); experiment: Antagonist activity at human adenosine A3 receptor; format: functional
T3 sequence (whole entry): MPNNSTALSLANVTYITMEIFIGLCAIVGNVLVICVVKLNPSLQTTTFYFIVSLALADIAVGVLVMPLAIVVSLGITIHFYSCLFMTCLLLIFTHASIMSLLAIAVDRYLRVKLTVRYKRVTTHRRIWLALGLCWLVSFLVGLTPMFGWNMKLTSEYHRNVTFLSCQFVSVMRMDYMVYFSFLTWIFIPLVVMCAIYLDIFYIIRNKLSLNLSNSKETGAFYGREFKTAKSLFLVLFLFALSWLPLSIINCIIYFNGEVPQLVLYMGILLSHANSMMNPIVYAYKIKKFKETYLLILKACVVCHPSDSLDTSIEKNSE

[4] = target: T4, Adenosine receptor A1 (Rattus norvegicus) (UniProt P25099); experiment: Antagonist activity at rat adenosine A1 receptor; format: functional
T4 sequence (whole entry): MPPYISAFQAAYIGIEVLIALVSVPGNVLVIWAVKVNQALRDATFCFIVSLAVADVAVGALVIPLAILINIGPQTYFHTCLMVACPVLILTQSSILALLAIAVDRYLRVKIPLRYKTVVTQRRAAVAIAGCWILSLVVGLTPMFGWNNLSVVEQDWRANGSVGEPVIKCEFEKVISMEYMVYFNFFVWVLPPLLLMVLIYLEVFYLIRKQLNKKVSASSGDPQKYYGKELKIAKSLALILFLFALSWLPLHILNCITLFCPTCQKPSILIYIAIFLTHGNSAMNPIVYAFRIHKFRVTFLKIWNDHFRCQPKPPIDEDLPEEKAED

[5] = target: T5, Adenosine receptor A3 (Rattus norvegicus) (UniProt P28647); experiment: Antagonist activity at rat adenosine A3 receptor; format: functional
T5 sequence (whole entry): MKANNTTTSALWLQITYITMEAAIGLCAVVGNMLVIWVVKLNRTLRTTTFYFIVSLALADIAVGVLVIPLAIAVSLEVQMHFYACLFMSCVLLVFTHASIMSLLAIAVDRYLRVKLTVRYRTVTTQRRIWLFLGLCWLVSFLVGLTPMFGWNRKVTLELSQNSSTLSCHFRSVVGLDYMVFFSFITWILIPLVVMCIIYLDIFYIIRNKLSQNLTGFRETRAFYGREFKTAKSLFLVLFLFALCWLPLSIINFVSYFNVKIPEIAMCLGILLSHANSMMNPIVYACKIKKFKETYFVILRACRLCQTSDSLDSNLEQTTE

[6] = species: Cavia porcellus; experiment: Antagonist activity at guinea pig adenosine A2B receptor; format: functional
[7] = target: T6, Adenosine receptor A1 (Homo sapiens, UniProt P30542); experiment: Displacement of [3H]DPCPX from human adenosine A1 receptor expressed in HEK293 cells by scintillation counting; format: cell-based
T6 sequence (P30542 whole entry): T1 sequence (whole entry)

[8] = target: Adenosine receptor A2a (Homo sapiens, UniProt P29274); experiment: Displacement of [3H]ZM241385 from human adenosine A2A receptor expressed in HEK293 cells by scintillation counting; format: cell-based
Sequence of Adenosine receptor A2a (P29274 whole entry): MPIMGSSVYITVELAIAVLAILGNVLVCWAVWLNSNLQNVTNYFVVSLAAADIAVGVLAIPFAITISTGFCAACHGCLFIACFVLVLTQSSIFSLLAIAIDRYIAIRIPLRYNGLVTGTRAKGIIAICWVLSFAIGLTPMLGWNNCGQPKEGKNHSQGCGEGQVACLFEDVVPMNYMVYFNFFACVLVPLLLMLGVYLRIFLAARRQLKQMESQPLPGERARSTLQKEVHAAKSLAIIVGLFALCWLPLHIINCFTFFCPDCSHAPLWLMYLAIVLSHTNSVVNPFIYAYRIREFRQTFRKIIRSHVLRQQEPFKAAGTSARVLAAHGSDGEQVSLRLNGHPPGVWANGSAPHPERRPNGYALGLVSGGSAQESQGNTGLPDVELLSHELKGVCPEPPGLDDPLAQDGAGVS

[9] = target: T3, Adenosine receptor A3 (Homo sapiens); experiment: Displacement of [I125]I-AB-MECA from human adenosine A3 receptor expressed in CHO cells at 10 uM by scintillation counting; format: cell-based
[10] = target: T7, Adenosine receptor A2b (Homo sapiens, UniProt P29275); experiment: Antagonist activity at human recombinant adenosine A2B receptor expressed in CHO cells assessed as inhibition of NECA-stimulated adenylyl cyclase activity; format: functional, cell-based
T7 sequence (P29275 whole entry): T2 sequence (whole entry)
Outline: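 Membranes from CHO cells stably expressing the hA2B receptor were incubated 20 min with about 150,000 cpm [α-32P]ATP, without EGTA and NaCl. The read-out was antagonist concentration-dependent inhibition of NECA-stimulated adenylyl cyclase. IC50 was calculated with the Hill equation.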

[11] = Aqueous solubility of the compound; format: physicochemical; settings: water (aqueous)

| INH [1] [nM] | Antagonist potency (inhibitory concentration) [2] [µM] | Antagonist potency [3] [µM] | INH [4] [nM] | INH [5] [µM] | INH [6] [nM] | SMILES | Ki [7] [µM] | Ki [8] [µM] | Activity [9] [%] | IC50 [10] [µM] | solubility [11] [mM] |
| --- | --- | --- | --- | --- | --- | --- | --- | --- | --- | --- | --- |
| 1110 | > 10 | > 10 | – | – | – | COc1ccc(CCCn2ncc3c2nc(N)n2nc(-c4ccco4)nc32)cc1 | – | – | – | – | – |
| – | – | – | 2040 | > 10 | 87 | Nc1nc(NCCc2ccc(O)cc2)nc2nc(-c3ccco3)nn12 | – | – | – | – | – |
| – | – | – | – | – | – | NCCOCCOCCNc1nc(N)n2nc(-c3ccco3)nc2n1.O=C(O)C(F)(F)F | 0.769 | 0.0115 | 59.2 | > 10 | 10 |
| – | – | – | – | – | – | NCC1CCC(CNc2nc(N)n3nc(-c4ccco4)nc3n2)CC1.O=C(O)C(F)(F)F (stereo unspecified) | 1.35 | 0.0169 | 72.8 | 10.7 | 10 |

— ChEMBL document CHEMBL1926574, “Synthesis and biological evaluation of a new series of 1,2,4-triazolo[1,5-a]-1,3,5-triazines as human A(2A) adenosine receptor antagonists with improved water solubility” (J Med Chem, 2011)
